Compound activity as filed in PubChem BioAssay.
Rows were chosen to be rich in hits. Some 5.8% of all compounds tested hit in one or more screens of this group.
RBBP9 inhibitor: blocks human serine hydrolase RBBP9 | 0.2% of 220,000 active | recombinant RBBP9, FP-Rh probe fluorescence polarization | O75884 | inhibition, % at 7.94 µM;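 active = inhibition above the campaign mean of all tested compounds plus 3 SD, cut at about 14% in these data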
Target sequence (O75884 whole entry, looked up): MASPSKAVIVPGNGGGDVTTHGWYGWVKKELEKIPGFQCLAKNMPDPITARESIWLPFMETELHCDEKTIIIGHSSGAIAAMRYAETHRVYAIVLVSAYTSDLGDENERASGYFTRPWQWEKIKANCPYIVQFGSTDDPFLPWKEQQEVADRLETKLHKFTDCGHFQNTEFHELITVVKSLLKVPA
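System: RBBP9 protein / Quantity: 2.5 µM RBBP9 dispensing solution, before mixing / Also added: Serine-hydrolase probe FP-Rh, 375 nM pre-mixing / Dosing: 7.94 µM single dose, 0.794% DMSO / Timing: enzyme-compound preincubation 30 min, then probe labeling 45 min, 25 °C / Signal: FP readout at 525/598 nm / Controls: DMSO-treated enzyme wells and wells lacking RBBP9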
14-3-3 Bad inh: disrupts binding of bovine 14-3-3 zeta to phospho-Bad peptide. P63103. TR-FRET 14-3-3zeta/Dy647-pBad peptide displacement, 1 h. inhibition, % at 21.7 µM. 0.71% of 220,000 active. AID 781;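 active = inhibition above about 70%, limit read from the data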
ROMK primary: modulates human ROMK potassium channel activity. Tet-inducible ROMK, thallium flux fluorescence; actives lie on both sides. B-score at 10 µM. 2% of 130,000 active. AID 1918;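 active = signal ratio slope over the read window, or its plate-corrected B-score, at least 3 SD from the plate mean, either direction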;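 also: B-score of the F/F0 ratio slope over 7 to 12 s after thallium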
Cl transport mod: modulators of human KCC2 chloride dependent transport. Q9H2X9. KCC2 cells, thallium flux FluoZin-2 fluorescence. B-score of Tl+ flux slope (higher = more flux/activation; lower = inhibition) at 10 µM. 2.2% of 190,000 active;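 active = thallium flux slope and its plate-corrected score both differing from the plate sample mean at a set confidence after two filtering rounds, in either direction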;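 also: slope of fluorescence scaled to starting intensity during 10 to 20 s after thallium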
p47phox inh: p47phox (human) inhibition. inhibition, % at 24.7 µM. P14598. 0.53% of 220,000 active. AID 1274. p47phox/p22phox peptide binding, fluorescence polarization, 2 h;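 active = inhibition above about 30%, limit read from the data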
Target sequence (P14598 whole entry, looked up): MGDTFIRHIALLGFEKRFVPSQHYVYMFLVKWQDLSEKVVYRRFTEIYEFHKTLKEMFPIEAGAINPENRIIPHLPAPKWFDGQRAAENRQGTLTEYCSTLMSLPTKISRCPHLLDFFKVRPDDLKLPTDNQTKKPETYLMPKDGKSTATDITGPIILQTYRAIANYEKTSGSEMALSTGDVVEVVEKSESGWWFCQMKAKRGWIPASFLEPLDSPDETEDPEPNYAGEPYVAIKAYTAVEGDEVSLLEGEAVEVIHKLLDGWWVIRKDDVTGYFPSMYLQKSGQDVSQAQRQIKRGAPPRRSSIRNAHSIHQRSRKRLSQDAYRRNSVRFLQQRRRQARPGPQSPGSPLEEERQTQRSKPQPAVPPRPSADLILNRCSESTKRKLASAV
WT yeast gro inh: growth inhibition of WT yeast, mitochondrial fusion screen. mitochondrial fusion phenotypic screen, WT strain. inhibition, % at 10 µM. 2.1% of 190,000 active. AID 1362; in the data active = inhibition above about 58%; tested in S. cerevisiae
KCC2 secondary: KCC2 (human) modulation, secondary assay; HEK293-KCC2, thallium flux, FluoZin2 fluorescence; active compounds read high; 15% of 3,700 active; normalised thallium flux (F/F0 slope) at 10 µM; shares compounds with Cl transport mod; AID 1713;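 active = thallium flux slope above the same plate's solvent-only control mean plus 3 SD; inconclusive = the two replicate wells disagree; inactive = no significant difference from solvent-only control wells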
KCC2 bumet counter: thallium flux persisting under bumetanide in KCC2 cells, counter-screen secondary assay. shares compounds with Cl transport mod. HEK293-KCC2 + bumetanide/ouabain, thallium flux FluoZin2; active compounds read high. normalized thallium flux at 10 µM. 49% of 3,700 active. AID 1714;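 active = thallium entry rate above the same plate's blocked-transporter control wells by more than 3 SD; inconclusive = the two repeat wells disagree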;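 also: raw slope of fluorescence over initial fluorescence between 10 and 20 s after thallium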
KCC2 sec2: KCC2 (human) modulation, second secondary assay; normalized thallium flux at 10 µM; HEK293-KCC2, thallium flux FluoZin2 fluorescence; actives lie on both sides; F/F0 rise rate, 10–20 s post-thallium; 23% of 3,700 active; AID 1715; shares compounds with Cl transport mod;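 active = thallium flux slope more than 3 SD above or below the plate's solvent-only control mean, mostly below; inconclusive = the two repeat wells disagreed; inactive = no significant shift from solvent-only controls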
HEK293 Tl flux: parental HEK flux effect, counter-screen. shares compounds with Cl transport mod. HEK293 parental cells, thallium flux FluoZin2, ouabain; baseline-ratio fluorescence slope, 10–20 s after thallium. thallium flux rate (normalised fluorescence) at 10 µM. 46% of 3,700 active. AID 1716;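 active = thallium flux rate significantly above the same plate's solvent-only control wells, beyond their mean plus 3 SD; inconclusive = the two replicate wells gave conflicting results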
KCC2 retest ouab: KCC2 (human) modulation, ouabain retest; shares compounds with Cl transport mod; HEK293-KCC2, thallium flux FluoZin2 fluorescence; bidirectional: low = inhibitor, high = activator; raw Tl+ flux slope (below DMSO = inhibition, above = activation) at 10 µM; 48% of 3,700 active; AID 1717;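 active = thallium flux slope beyond 3 SD from same-plate DMSO control mean in most replicates, usually higher, sometimes lower; inconclusive = repeat tests gave conflicting results; inactive = no significant difference from controls in most replicates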;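 also: slope of initial-normalized fluorescence between seconds 10 and 20 after thallium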
HEK293 Tl flux2: parental HEK flux effect, counter-screen 2. 33% of 3,700 active. thallium flux slope at 10 µM. shares compounds with Cl transport mod. HEK293 parental, thallium flux FluoZin-2 fluorescence slope;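 active = thallium flux slope above the same plate's solvent-control mean plus 3 SD in both duplicate wells; inconclusive = duplicate wells that disagreed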;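 also: run without ouabain in cells lacking the KCC2 cotransporter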
Hits are given with their value; 0 = inactive; ? = inconclusive; - = not tested or not shown.

SMILES	RBBP9 inhibitor	14-3-3 Bad inh	ROMK primary	Cl transport mod	p47phox inh	WT yeast gro inh	KCC2 secondary	KCC2 bumet counter	KCC2 sec2	HEK293 Tl flux	KCC2 retest ouab	HEK293 Tl flux2
CC1=NN(C(N)=S)C(=O)C1N=Nc1cccc2ccccc12 (stereo not drawn)	0	0	0	5.4	0	0	0	0.046	0	0.011	?	?
CC1Cc2nc(SCC(=O)N3CCN(c4ccccc4)CC3)n(C)c(=O)c2S1 (stereo not drawn)	0	0	-	-	0	0	-	-	-	-	-	-
CCCCCCCC(=O)NNC(=O)c1c(O)c2ccccc2n(CC)c1=O	0	0	0	11	0	0	0	0.016	0	0.017	?	0.019
Cc1cc(C)nc(Sc2nc(C)nc3c2oc2ccccc23)n1	0	0	0	-	0	0	0	0	0	0	0	0
C=C(C)CNC(=S)N/N=C/c1c(F)cccc1F	0	0	0	16	0	0	0.02	0.048	?	0.023	0.03	0.025
C=CCn1c(Sc2nncn2C)nc2c1c(=O)[nH]c(=O)n2C	0	0	-	-	0	0	?	0	0	0	0	0
COc1ccccc1C(=O)NC(=S)N1CCc2ccccc21	0	0	0	6.5	0	0	0	0.019	0	0.0085	?	0
O=C(Oc1c(Cl)cc(Cl)c2cccnc12)c1cccs1	0	0	0	3	0	60	0	0.03	0	0.016	0.035	?
COC(=O)c1ccccc1NC(=O)CNC(=O)c1ccc(OC)c(OC)c1	0	0	0	0	0	0	-	-	-	-	-	-
Cc1ccc(OCC(=O)NCC(=O)n2nc(C)cc2C)cc1	0	0	0	0	0	0	0	0	0.028	0	0	0
CN(c1ccccc1)S(=O)(=O)c1ccc(Cl)c(C(=O)Nc2ccc(N3CCOCC3)cc2)c1	0	0	0	-2.71	0	0	0	0	0	0	0	0
CCC(C)NC(=O)CSc1nc(-c2cccs2)cc(C(F)(F)F)n1 (stereo not drawn)	0	0	0	2.9	0	0	0	0	0	0	0	0
O=C(O)/C=C/c1ccc(S(=O)(=O)NCc2cccnc2)cc1	0	0	-	3.8	0	-	0	0	0	0	0	0
CCC(Oc1ccccc1)C(=O)Nc1ncc([N+](=O)[O-])s1 (stereo not drawn)	0	0	0	-2.8	0	0	0	?	0	0	0.017	0
CCOC(=O)C1(Cc2cccc(OC)c2)CCN(Cc2cnc(C)s2)CC1	0	0	-	0	0	0	-	-	-	-	-	-
CCN(CC)CCCn1c(=S)[nH]c2ncccc2c1=O	0	0	0	0	0	0	-	-	-	-	-	-
CCCCn1c(-c2csc3ccccc23)n[nH]c1=S	0	0	0	4.8	0	0	0	0.023	?	0.02	0.028	0.023
Cc1ccc(C(=O)N2NC(c3ccc(F)cc3)C3C(=O)N(c4ccc(C)c(C)c4)C(=O)C32)cc1 (stereo not drawn)	0	0	0	0	0	0	-	-	-	-	-	-
O=C(CSc1nnc(-c2ccc(O)cc2)n1Cc1ccco1)N1CCc2ccccc2C1	0	0	-	-3.7	0	0	0	0	0.023	0	0.013	0
COc1cc(/C=N/NC(N)=O)ccc1OCC(=O)Nc1cc(C)c(C)cc1Br	0	0	0	0	0	0	-	-	-	-	-	-
COc1ccc(OC)c(S(=O)(=O)N2CCC(C(=O)N(C)Cc3ccccc3)CC2)c1	0	0	-	0	0	-	-	-	-	-	-	-
CC(C)(C)c1csc(NNC(=O)c2ccc(Cl)cc2)n1	0	0	0	24	0	-	0	0.03	0	0.037	0.032	0.014
CCC1=NN2C(=N)/C(=C\c3cccn3-c3ccc(C)cc3C)C(=O)N=C2S1	0	0	0	8.57	0	83.5	0	0.0554	0	0.0197	0.04	?
COc1ccccc1N(C1=NCCCS1)S(=O)(=O)c1ccc(C(C)(C)C)cc1	0	0	0	-	0	0	-	-	-	-	-	-
O=C(/C=C/c1ccccc1)NC(=S)NNC(=O)Cc1cccs1	0	0	-	6.3	0	0	0	0.026	0	?	?	0
SMILES	RBBP9 inhibitor	14-3-3 Bad inh	ROMK primary	Cl transport mod	p47phox inh	WT yeast gro inh	KCC2 secondary	KCC2 bumet counter	KCC2 sec2	HEK293 Tl flux	KCC2 retest ouab	HEK293 Tl flux2
CC(=O)Nc1ccc(N2C(C(C)=O)=NN(c3ccc(Cl)cc3)C2c2sccc2C)cc1 (stereo not drawn)	0	0	-	0	0	0	-	-	-	-	-	-
O=C(CN(Cc1ccccc1)C(=O)c1csnn1)NCc1ccccc1	0	0	0	0	0	0	-	-	-	-	-	-
O=Nc1c(O)[nH]c2ccc(F)cc12	0	0	0	0	0	0	-	-	-	-	-	-
CC(C)CC(OC(=O)c1nsc(Cl)c1Cl)C(=O)NCc1cccs1 (stereo not drawn)	0	0	0	-3.69	0	0	0	0	0	0	0	0
S=c1[nH]nc(CSc2nc3ccccc3s2)o1	0	0	0	0	0	0	-	-	-	-	-	-
O=C(NC(=S)Nc1ccc(Br)cn1)c1cncc(Br)c1	0	0	0	0	0	0	-	-	-	-	-	-
O=C(Cc1cccs1)Nc1ccc(S(=O)(=O)N2CCCC2)cc1	0	0	0	-3.7	0	0	0	0	0	0	0	0
COc1ccc(C)cc1NC(=O)N1CCCc2ccccc21	0	0	0	0	0	0	-	-	-	-	-	-
COc1ccccc1C(=O)NC(=S)N1CCCc2ccccc21	0	0	-	-	0	0	-	-	-	-	-	-
O=C(CCn1c(=O)c2ccccc2n(Cc2cccc([N+](=O)[O-])c2)c1=O)N1CCc2ccccc2C1	0	0	0	-3.13	0	0	0	0	0	0	0.0178	0
CCOC(=O)NNc1ccc2nonc2c1[N+](=O)[O-]	0	0	-	13	0	-	0	0.013	0	0.013	0.024	0.013
Cc1nc(N2CCN(C(=O)c3ccc(Cl)cc3)CC2)c(C#N)c2c1COC(C)(C)C2	0	0	0	0	0	0	0	0	0	?	0	0
FC(F)(F)c1ccc(Cl)c(NC(=S)N/N=C/c2ccccc2Cl)c1	0	0	-	5.4	0	-	0	0.034	0	0.01	?	0
COc1ccc(NC(=O)Nc2ccc3oc(C)nc3c2)cc1	0	0	0	0	0	0	-	-	-	-	-	-
Cc1cc(C(=O)CSc2nc(N)cc(=O)[nH]2)c(C)n1CCc1ccc(F)cc1	0	0	-	-4.18	0	-	0	0	0	0	0	0
